Data as given in ChEMBL document CHEMBL3259543 (Bioorg Med Chem Lett, 2014).

Columns and labels:
[1] = biological target: Protease (Human immunodeficiency virus 1) (UniProt Q9YQ12); experiment: Inhibition of purified HIV-1 protease using [Arg-Glu(EDANS)-Ser-Gin-Asn-Tyr-Ile-Val-Gin-Lys(dabcyl)-Arg) as fluorogenic substrate at 10 nM by fluorescence assay
Protease [2] = biological target: T1, Protease (Human immunodeficiency virus 1, UniProt Q9YQ12); experiment: Inhibition of purified HIV-1 protease using [Arg-Glu(EDANS)-Ser-Gin-Asn-Tyr-Ile-Val-Gin-Lys(dabcyl)-Arg) as fluorogenic substrate at 2 ng/ml by fluorescence assay
T1 sequence (Q9YQ12 whole entry): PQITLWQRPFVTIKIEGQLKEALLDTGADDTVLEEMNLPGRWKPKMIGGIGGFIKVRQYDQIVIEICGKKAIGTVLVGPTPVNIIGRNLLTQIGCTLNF

Protease [3] = biological target: T1, Protease; experiment: Inhibition of purified HIV-1 protease using [Arg-Glu(EDANS)-Ser-Gin-Asn-Tyr-Ile-Val-Gin-Lys(dabcyl)-Arg) as fluorogenic substrate at 0.4 ng/ml by fluorescence assay
Protease [4] = biological target: T1, Protease; experiment: Inhibition of purified HIV-1 protease using [Arg-Glu(EDANS)-Ser-Gin-Asn-Tyr-Ile-Val-Gin-Lys(dabcyl)-Arg) as fluorogenic substrate by fluorescence assay
Outline: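 Wild-type HIV-1 protease, cloned, expressed in Escherichia coli and purified. Inhibitors dissolved in DMSO and diluted. Incubation at 30 °C in 0.1 M sodium acetate, 1 M NaCl, 1 mM DTT, 1 mM EDTA, 3% DMSO, pH 5.0, with the EDANS/dabcyl fluorogenic peptide substrate. Cleavage read by fluorescence in a microplate reader.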

Protease [5] = biological target: T1, Protease; experiment: Inhibition of purified HIV-1 protease using [Arg-Glu(EDANS)-Ser-Gin-Asn-Tyr-Ile-Val-Gin-Lys(dabcyl)-Arg) as fluorogenic substrate at 10 ng/ml by fluorescence assay
Protease [6] = biological target: T1, Protease; experiment: Inhibition of purified HIV-1 protease using [Arg-Glu(EDANS)-Ser-Gin-Asn-Tyr-Ile-Val-Gin-Lys(dabcyl)-Arg) as fluorogenic substrate at 0.08 ng/ml by fluorescence assay
Protease [7] = biological target: T1, Protease; experiment: Inhibition of purified HIV-1 protease using [Arg-Glu(EDANS)-Ser-Gin-Asn-Tyr-Ile-Val-Gin-Lys(dabcyl)-Arg) as fluorogenic substrate at 50 ng/ml by fluorescence assay

Chain of Protease (Human immunodeficiency virus 1) (Q9YQ12 as listed by the source): as the sequence (Q9YQ12 whole entry) above

Row | SMILES | inhibition [1] [%] | Inhibition (Protease [2]) [%] | Inhibition (Protease [3]) [%] | IC50 (Protease [4]) [nM] | Inhibition (Protease [5]) [%] | Inhibition (Protease [6]) [%] | Inhibition (Protease [7]) [%]
1 | CC(C)(C)NC(=O)[C@@H]1CN(Cc2cccnc2)CCN1C[C@@H](O)C[C@@H](Cc1ccccc1)C(=O)N[C@H]1c2ccccc2C[C@H]1O | 96.9 | – | – | – | – | – | –
2 | COc1ccc(S(=O)(=O)N(CC(C)C)C[C@@H](O)[C@H](Cc2ccccc2)NC(=O)O[C@H]2CO[C@H]3[C@@H]2OC[C@H]3O)cc1 | – | 99.5 | 74.2 | 0.1 | 98 | 51.4 | 97.2
3 | CC(C)CN(C[C@@H](O)[C@H](Cc1ccccc1)NC(=O)O[C@H]1CO[C@H]2[C@@H]1OC[C@H]2O[N+](=O)[O-])S(=O)(=O)c1ccc(N)cc1 | – | 94.2 | 75.7 | 0.12 | 98.6 | 47.2 | 94.7
4 | CC(C)CN(C[C@@H](O)[C@H](Cc1ccccc1)NC(=O)O[C@H]1CO[C@H]2[C@@H]1OC[C@H]2O)S(=O)(=O)c1ccc(N)cc1 | – | 80.7 | 57.7 | 0.43 | 95.4 | 33.7 | 98.3

More lines, now with the values ahead:

Row | inhibition [1] [%] | Inhibition (Protease [2]) [%] | Inhibition (Protease [3]) [%] | IC50 (Protease [4]) [nM] | Inhibition (Protease [5]) [%] | Inhibition (Protease [6]) [%] | Inhibition (Protease [7]) [%] | SMILES
5 | – | 93.1 | 62.6 | 0.11 | 100 | 53.7 | 93.1 | COc1ccc(S(=O)(=O)N(CC(C)C)C[C@@H](O)[C@H](Cc2ccccc2)NC(=O)O[C@H]2CO[C@H]3[C@@H]2OC[C@H]3O[N+](=O)[O-])cc1
6 | – | 93.5 | 83.2 | 0.05 | 102 | 53.7 | 96.2 | COc1ccc(S(=O)(=O)N(CC(C)C)C[C@@H](O)[C@H](Cc2ccccc2)NC(=O)O[C@H]2CO[C@H]3[C@@H]2OC[C@H]3OC)cc1
7 | – | 103 | 59.6 | 0.36 | 100 | 40.6 | 97 | CO[C@@H]1CO[C@H]2[C@@H]1OC[C@@H]2OC(=O)N[C@@H](Cc1ccccc1)[C@H](O)CN(CC(C)C)S(=O)(=O)c1ccc(N)cc1
